Compounds with a hit are over-represented: about 1.6% of the library has one in this group of screens.
PKD1 kinase inh: inhibitors of human PKD1 kinase, biochemical, fluorescence polarization. PKD1 kinase fluorescence polarization assay. inhibition, % (no concentration beside the values). actives 0.056% (n = 200,000); in the data active = inhibition above about 50%
PHOSPHO1 inh: PubChem AID 1565; Phosphoethanolamine/phosphocholine phosphatase (Homo sapiens), Q8TCT1; recombinant PHOSPHO1, absorbance phosphatase assay; inhibition, % at 13.3 µM; actives 1.1% (n = 290,000); in the data active = inhibition above about 60%
Target sequence (Q8TCT1 whole entry, looked up): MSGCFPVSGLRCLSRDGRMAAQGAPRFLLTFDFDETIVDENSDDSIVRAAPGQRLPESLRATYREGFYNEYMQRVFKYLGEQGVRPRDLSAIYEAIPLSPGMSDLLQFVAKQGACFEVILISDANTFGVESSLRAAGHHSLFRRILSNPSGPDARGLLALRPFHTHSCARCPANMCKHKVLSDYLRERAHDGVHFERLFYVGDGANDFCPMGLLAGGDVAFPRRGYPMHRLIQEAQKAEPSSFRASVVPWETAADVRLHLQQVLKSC
ABCB1 inh: ABCB1 efflux pump inhibitors, primary screen, cell-based, multiplex, flow cytometry, ABCG2 counter-screen. CCRF-Adr cells, JC-1 efflux. actives 0.067% (n = 190,000). AID 1326, 2008. inhibition, % at 6.6 µM. ATP-dependent translocase ABCB1 (Homo sapiens), P08183; in the data active = inhibition above about 40%;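 note: higher value means more JC-1 retained so stronger ABCB1 efflux block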
ABCG2 block: ABCG2 efflux pump inhibitors, primary screen, multiplex with ABCB1, IgMXP3 cells, flow cytometry; actives 0.1% (n = 190,000); inhibition, % at 6.6 µM; Broad substrate specificity ATP-binding cassette transporter ABCG2 (Homo sapiens), Q9UNQ0; JC-1 efflux;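 active = inhibition above 80%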
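Test system: IgMXP3 (ABCG2) plus far-red-tagged CCRF-Adr (ABCB1) cells / Amount: 3 million cells/mL in well / Reagent: JC-1 transporter substrate / Timing: 10 min compound exposure, 25 °C / Signal: flow cytometry, 530 nm JC-1 signal / Read-out: percent efflux inhibition, scaled nicardipine 100% to DMSO 0% / Benchmarks: nicardipine as high control, DMSO as low control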
HSV augment: enhancers of HSV replication in host cells, fold increase, host cell viability. maximum fold increase. actives 0.005% (n = 220,000). HSV replication augmentation in cells; in the data active = maximum fold increase above about 1.5; tested in PC3 cells
NCF1 inh: p47phox/p22phox peptide binding inhibitors, primary screen, biochemical, uHTS, NADPH oxidase regulatory subunit. actives 0.53% (n = 220,000). Neutrophil cytosol factor 1 (Homo sapiens), P14598. fluorescence polarization, 2 h. inhibition, % at 24.7 µM;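 active = inhibition above about 30%, limit read from the data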
Of the large screens only hits and unclear results are named; the others gave an inactive call.

Cc1c(Cl)c(-c2n[nH]c(=S)n2Cc2ccco2)nn1C	PHOSPHO1 inh 80
CCN1CCN(C(c2ccc(OC)cc2)c2nnnn2Cc2ccc3c(c2)OCO3)CC1 (stereo not drawn)	none
COc1ccc(S(=O)(=O)N2CCOCC2)cc1NC(=O)CCc1c[nH]c2ccccc12	none
COc1ccc(C(=O)N2CCCC(Nc3ccc(C(C)C)cc3)C2)c(OC)n1 (stereo not drawn)	none (no result: PKD1 kinase inh, ABCB1 inh, ABCG2 block, HSV augment, NCF1 inh)
O=S(=O)(c1ccc(Cl)cc1)N1CCSC1c1ccco1 (stereo not drawn)	PHOSPHO1 inh 68.2
Cc1ccc(C(=O)CSc2ccccn2)cc1	PHOSPHO1 inh 83
c1coc(-c2nn3c(-c4ccco4)nnc3s2)c1	PHOSPHO1 inh 84 (no result: HSV augment)
O=[N+]([O-])c1ccc2nc(-c3ccc(Cl)cc3)n(OCc3ccccc3)c2c1	PHOSPHO1 inh 62 (no result: HSV augment)
Cc1ccc(-c2nc3ccccc3nc2-c2ccccc2)cc1	none (no result: PKD1 kinase inh, ABCB1 inh, ABCG2 block, HSV augment, NCF1 inh)
S=C(Nc1ccccc1Cl)N(Cc1ccccc1)Cc1ccccn1	none
CCOC(=O)C(=CNc1ccc(Oc2cccnc2)nc1)C(=O)OCC	NCF1 inh 38 (no result: PKD1 kinase inh, ABCB1 inh, ABCG2 block)
CCCOc1ccc(-c2nc(=S)[nH][nH]2)cc1	PHOSPHO1 inh 95.4
S=c1[nH]ncn1/N=C/c1cccc(Oc2ccccc2)c1	PHOSPHO1 inh 96.9
COc1ccc(NC(=S)Nn2cnnc2)c(OC)c1	none (no result: PKD1 kinase inh, ABCB1 inh, ABCG2 block, HSV augment, NCF1 inh)
CCOC(=O)c1cnc(SC)nc1N	NCF1 inh 109
COc1ccc(Cn2nnnc2C(c2ccc(N(C)C)cc2)N2CCC(C)CC2)cc1 (stereo not drawn)	none
CCOC(=O)c1cnc(SCC(=O)c2ccccc2)nc1N	PHOSPHO1 inh 102
CC[n+]1ccc(C[n+]2ccccc2)c2ccccc21	PHOSPHO1 inh 88.1, NCF1 inh 78.8
CCCN1CCN(S(=O)(=O)c2ccc3c(c2)NC(=O)C(C)C(=O)N3)CC1 (stereo not drawn)	none (no result: PKD1 kinase inh, ABCB1 inh, ABCG2 block, HSV augment, NCF1 inh)
Oc1ccc(Nc2nc(-c3ccccc3)nc3ccccc23)cc1	none (no result: PKD1 kinase inh, ABCB1 inh, ABCG2 block, HSV augment, NCF1 inh)
CN(C)C(=O)CSc1nc(-c2cccs2)c(-c2cccs2)[nH]1	none (no result: PKD1 kinase inh, ABCB1 inh, ABCG2 block, HSV augment, NCF1 inh)
CCS(=O)(=O)c1ccc(C(=O)NC2CC2)c(Cl)c1Cl	PHOSPHO1 inh 60.0
CCN(CC)CCCNS(=O)(=O)c1ccc(OC)cc1	none
CCC(c1nnc(SCC(=O)NCCc2ccc(Cl)cc2Cl)o1)N(C)C (stereo not drawn)	PHOSPHO1 inh 67
Cc1nc2sc(C(=O)O)c(N)c2c2c1COC(C)(C)C2	PHOSPHO1 inh 66
C[n+]1cc[nH]c1SCC(=O)c1ccccc1	PHOSPHO1 inh 60.0
COC(=O)c1nnn(Cc2ccccc2)c1N	none
COc1ccccc1N1CCN(C(c2cccs2)C(C)NC(=O)c2ccncc2)CC1 (stereo not drawn)	none (no result: PKD1 kinase inh, ABCB1 inh, ABCG2 block)
FC(F)(F)c1cccc(Cc2noc(CN3CCCC(OCc4ccccn4)C3)n2)c1 (stereo not drawn)	PHOSPHO1 inh 64.2
O=C(NCc1ccccn1)C1CCC(CNS(=O)(=O)c2cccc3nsnc23)CC1 (stereo not drawn)	PHOSPHO1 inh 63 (no result: PKD1 kinase inh, ABCB1 inh, ABCG2 block)
COc1ccc(S(=O)(=O)N(CC(=O)NCc2ccco2)c2ccc(C)cc2)cc1OC	none (no result: PKD1 kinase inh, ABCB1 inh, ABCG2 block, HSV augment, NCF1 inh)
COc1ccc(N2CSC3=C(C#N)C(c4cc(OC)ccc4OC)CC(=O)N3C2)c(OC)c1 (stereo not drawn)	PHOSPHO1 inh 93.7
Cc1ccc(C)c(NC(=O)CSc2nc3ccc(N4C(=O)c5ccccc5C4=O)cc3s2)c1	none
CCOC(=O)c1cnc(SCC(=O)c2ccc(C)cc2)nc1N	none
O=c1c2c(-c3cccs3)csc2[nH]c(=S)n1-c1ccccc1	PHOSPHO1 inh 67.1
NC(=O)c1ccc(NC(=O)c2cnc3ccccc3n2)cc1	none (no result: PKD1 kinase inh, ABCB1 inh, ABCG2 block)
COc1ccc(NC(=O)CCS(=O)(=O)c2cccc3nonc23)cc1	none
CN(C(=O)Cn1nnc2ccccc2c1=O)C1CCCCC1	none (no result: PKD1 kinase inh, ABCB1 inh, ABCG2 block, HSV augment, NCF1 inh)
CC1CCCN(c2nc3ccccc3nc2C(C#N)S(=O)(=O)c2cccs2)C1 (stereo not drawn)	PHOSPHO1 inh 102
